ChEMBL document CHEMBL5653605, “Reduced VEGF production, angiogenesis, and vascular regrowth contribute to the antitumor properties of dual mTORC1/mTORC2 inhibitors” (Cancer Res, 2011)
Activity calls are given as the source filed them.

Columns and labels:
[1] = system: Pancreatic islet cell carcinoma; assay: Antivascular activity against pancreatic islet cell carcinoma in RIP-Tag2 mouse assessed as reduction in CD31-positive tumor blood vessels at 200 mg/kg, po qd administered via gavage and measured after 7 days by immunohistochemical staining based fluorescence microscopic analysis relative to control; type: functional; design: scale not given: the % may be the effect or the level left; settings: time 7 day
In short: (§1)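 For 7 days, RIP-Tag2 mice, 9–10 weeks old, received 75 mg/kg gavage BID, 200 mg/kg gavage QD, or 20 mg/kg ip QD. Perfusion-fixed tumors cut at 60–80 µm and stained for CD31 and type IV collagen basement membrane. Vessel area density from fluorescence images with threshold 30–50; sprouts and empty basement membrane sleeves examined by confocal microscopy. 3–8 mice/group; ANOVA, Fisher PLSD.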

[2] = system: Pancreatic islet cell carcinoma; assay: Antivascular activity against pancreatic islet cell carcinoma in RIP-Tag2 mouse assessed as appearance of empty basement membrane sleeves at 200 mg/kg, po qd administered via gavage and measured after 7 days by immunohistochemical staining based fluorescence microscopic analysis; type: functional, organism-based; settings: time 7.0 day; in short: as §1
[3] = system: Pancreatic islet cell carcinoma; assay: Antivascular activity against pancreatic islet cell carcinoma in RIP-Tag2 mouse assessed as reduction in vascular sprouts at 200 mg/kg, po qd administered via gavage and measured after 7 days by immunohistochemical staining based fluorescence microscopic analysis relative to control; type: functional; design: scale not given: the % may be the effect or the level left; settings: time 7 day; in short: as §1
[4] = system: Pancreatic islet cell carcinoma; assay: Antivascular activity in pancreatic islet cell carcinoma in RIP-Tag2 mouse assessed as reduction in intratumoral hemorrhage by measuring reduction in TER-119 immunoreactivity at 200 mg/kg, po qd administered via gavage and measured after 7 days by confocal microscopic analysis relative to control; type: functional; design: scale not given: the % may be the effect or the level left; settings: time 7 day
In short: (§2)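 Regrowth design in 10-week-old RIP-Tag2 mice: OSI-930 200 mg/kg gavage QD for 7 days, then 4 days of vehicle, 75 mg/kg gavage BID, or 20 mg/kg ip QD; controls received vehicle for 11 days. Perfusion-fixed sections stained for CD31 for vessel density or for the erythrocyte marker TER-119, quantified by confocal microscopy. 3–8 mice/group; ANOVA, Fisher PLSD.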

[5] = system: Pancreatic islet cell carcinoma; assay: Antivascular activity in pancreatic islet cell carcinoma in RIP-Tag2 mouse assessed as reduction in intratumoral hemorrhage by measuring reduction in TER-119 immunoreactivity at 200 mg/kg, po qd administered via gavage for 7 days followed by cessation and measured after 4 days by confocal microscopic analysis relative to control; type: functional; design: scale not given: the % may be the effect or the level left; settings: time 7 day; in short: as §2
[6] = system: Pancreatic islet cell carcinoma; assay: Additive antitumor activity in pancreatic islet cell carcinoma in RIP-Tag2 mouse assessed as reduction in proliferation by measuring reduction in phospho-histone H3 level at 100 mg/kg, po qd administered via gavage for 4 days in presence of OXA-01 by immunohistochemistry analysis; type: functional, organism-based; settings: time 4.0 day
In short: (§3)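 Perfusion-fixed tumor sections (60–80 µm) stained for phospho-histone H3 (proliferation) or activated caspase-3 (apoptosis) and quantified from confocal images. 3–8 mice/group; ANOVA, Fisher PLSD.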

[7] = system: Pancreatic islet cell carcinoma; assay: Additive antitumor activity in pancreatic islet cell carcinoma in RIP-Tag2 mouse assessed as induction of apoptosis by measuring increase in activated caspase-3 level at 100 mg/kg, po qd administered via gavage for 4 days in presence of OXA-01 by immunohistochemistry analysis relative to control; type: functional; settings: time 4 day; in short: as §3
[8] = system: Pancreatic islet cell carcinoma; assay: Antitumor activity in pancreatic islet cell carcinoma in RIP-Tag2 mouse assessed as induction of apoptosis by measuring increase in activated caspase-3 level at 100 mg/kg, po qd administered via gavage for 4 days in presence of rapamycin by immunohistochemistry analysis; type: functional, organism-based; settings: time 4.0 day; in short: as §3
[9] = target: Vascular endothelial growth factor receptor 2 (Homo sapiens, UniProt P35968)
Vascular endothelial growth factor receptor 2, sequence (P35968 whole entry): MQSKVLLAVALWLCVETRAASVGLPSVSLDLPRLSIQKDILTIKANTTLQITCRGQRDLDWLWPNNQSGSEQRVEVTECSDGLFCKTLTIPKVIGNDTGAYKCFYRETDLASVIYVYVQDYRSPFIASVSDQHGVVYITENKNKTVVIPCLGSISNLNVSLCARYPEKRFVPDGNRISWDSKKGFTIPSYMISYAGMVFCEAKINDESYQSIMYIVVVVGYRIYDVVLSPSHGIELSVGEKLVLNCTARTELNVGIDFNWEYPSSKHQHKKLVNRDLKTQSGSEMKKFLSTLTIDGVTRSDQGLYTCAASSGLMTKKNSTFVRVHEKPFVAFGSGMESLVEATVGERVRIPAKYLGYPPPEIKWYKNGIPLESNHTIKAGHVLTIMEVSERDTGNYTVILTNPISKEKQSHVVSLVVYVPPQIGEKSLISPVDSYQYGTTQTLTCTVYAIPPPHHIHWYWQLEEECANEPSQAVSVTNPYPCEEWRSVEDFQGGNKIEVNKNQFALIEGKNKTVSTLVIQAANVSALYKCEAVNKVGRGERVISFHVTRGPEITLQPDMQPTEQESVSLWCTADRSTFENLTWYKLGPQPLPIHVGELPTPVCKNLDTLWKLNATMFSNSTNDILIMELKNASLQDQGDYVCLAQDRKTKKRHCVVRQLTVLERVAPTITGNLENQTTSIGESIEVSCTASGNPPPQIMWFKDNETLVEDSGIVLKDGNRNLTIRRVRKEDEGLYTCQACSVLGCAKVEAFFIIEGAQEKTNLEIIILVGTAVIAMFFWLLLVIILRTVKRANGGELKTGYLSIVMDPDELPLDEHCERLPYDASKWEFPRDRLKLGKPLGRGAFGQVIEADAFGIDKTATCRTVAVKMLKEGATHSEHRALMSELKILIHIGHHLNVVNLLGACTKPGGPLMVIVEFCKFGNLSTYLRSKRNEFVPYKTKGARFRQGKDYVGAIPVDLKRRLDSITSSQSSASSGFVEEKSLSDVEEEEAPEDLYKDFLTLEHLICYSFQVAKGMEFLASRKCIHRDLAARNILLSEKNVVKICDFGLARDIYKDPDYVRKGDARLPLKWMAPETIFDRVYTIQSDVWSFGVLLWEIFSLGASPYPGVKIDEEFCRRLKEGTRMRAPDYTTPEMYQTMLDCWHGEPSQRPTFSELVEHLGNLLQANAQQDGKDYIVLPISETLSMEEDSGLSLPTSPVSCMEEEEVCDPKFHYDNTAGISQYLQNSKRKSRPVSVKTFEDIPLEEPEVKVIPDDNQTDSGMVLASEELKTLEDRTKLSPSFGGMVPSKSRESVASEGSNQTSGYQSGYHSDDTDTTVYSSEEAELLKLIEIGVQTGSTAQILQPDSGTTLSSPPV

[10] = target: RAC-alpha serine/threonine-protein kinase (Homo sapiens) (UniProt P31749); assay: Inhibition of AKT phosphorylation at Ser 473 site in serum deprived/insulin stimulated human OVCAR-3 cells harboring PTEN and wild type PI3K at 0.001 to 10 uM preincubated for 2 hrs followed by insulin stimulation and measured immediately by Western blot analysis; type: cell-based; settings: dose 0.001-10 µM
RAC-alpha serine/threonine-protein kinase (Homo sapiens), sequence (P31749 whole entry): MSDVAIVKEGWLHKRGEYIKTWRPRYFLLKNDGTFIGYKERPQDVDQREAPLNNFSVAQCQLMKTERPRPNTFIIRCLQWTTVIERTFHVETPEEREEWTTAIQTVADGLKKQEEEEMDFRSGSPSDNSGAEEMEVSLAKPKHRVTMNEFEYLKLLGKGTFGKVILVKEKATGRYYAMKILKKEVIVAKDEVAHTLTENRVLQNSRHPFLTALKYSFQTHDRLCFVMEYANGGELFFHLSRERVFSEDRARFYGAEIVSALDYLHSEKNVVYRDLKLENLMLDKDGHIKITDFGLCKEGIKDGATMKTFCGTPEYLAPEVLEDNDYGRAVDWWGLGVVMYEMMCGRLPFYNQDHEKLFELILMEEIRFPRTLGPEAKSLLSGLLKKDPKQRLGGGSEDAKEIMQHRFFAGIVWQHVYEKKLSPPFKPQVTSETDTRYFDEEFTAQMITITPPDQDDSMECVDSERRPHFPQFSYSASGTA

[11] = target: Proline-rich AKT1 substrate 1 (Homo sapiens) (UniProt Q96B36); assay: Inhibition of PRAS40 phosphorylation at Ser 246 residue in serum deprived/insulin stimulated human OVCAR-3 cells harboring PTEN and wild type PI3K at 0.001 to 10 uM preincubated for 2 hrs followed by insulin stimulation and measured immediately by Western blot analysis; type: cell-based; settings: dose 0.001-10 µM
[12] = target: Eukaryotic translation initiation factor 4E-binding protein 1 (Homo sapiens) (UniProt Q13541); assay: Inhibition of 4E-BP1 phosphorylation at Ser 37/46 residues in serum deprived/insulin stimulated human OVCAR-3 cells harboring PTEN and wild type PI3K at 0.001 to 10 uM preincubated for 2 hrs followed by insulin stimulation and measured immediately by Western blot analysis; type: cell-based; settings: dose 0.001-10 µM
Eukaryotic translation initiation factor 4E-binding protein 1 (Homo sapiens), sequence (Q13541 whole entry): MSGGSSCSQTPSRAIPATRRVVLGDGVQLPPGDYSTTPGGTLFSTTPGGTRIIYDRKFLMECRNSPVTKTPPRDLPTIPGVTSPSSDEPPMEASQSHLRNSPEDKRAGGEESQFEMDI

OVCAR-3 [13] = assay: Inhibition of S6K phosphorylation at 235/236 residues in serum deprived/insulin stimulated human OVCAR-3 cells harboring PTEN and wild type PI3K at 0.001 to 10 uM preincubated for 2 hrs followed by insulin stimulation and measured immediately by Western blot analysis; type: cell-based; settings: dose 0.001-10 µM
OVCAR-3 [14] = assay: Inhibition of S6K at […] residues in serum deprived/insulin stimulated human OVCAR-3 cells harboring PTEN and wild type PI3K assessed as inhibition of s6 substrate phosphorylation at […] residue at 0.001 to 10 uM preincubated for 2 hrs followed by insulin stimulation and measured immediately by Western blot analysis; type: cell-based; settings: dose 0.001-10 µM
Mus musculus [15] = assay: In vivo inhibition of S6 phosphorylation at 235/236 residues in nu/nu CD-1 mouse xenografted with human GEO cells at 20 mg/kg administered for 12 days and measured 2 to 24 hrs post last dose by Western blot analysis; type: functional, organism-based; settings: time 290-312 hrs
In short: (§4)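 GEO s.c. xenografts in nu/nu CD-1 mice; 20 mg/kg for 12 days; tumors snap-frozen at 2, 8, 24 h, lysed in Triton X-100/HEPES pH 7.4 buffer with phosphatase inhibitors; phospho and total 4E-BP1 (37/46) or S6 (235/236) by Western blot; n=2.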

Mus musculus [16] = assay: In vivo inhibition of 4E-BP1 phosphorylation at Ser37/46 residues in nu/nu CD-1 mouse xenografted with human GEO cells at 20 mg/kg administered for 12 days and measured 2 to 24 hrs post last dose by Western blot analysis; type: functional, organism-based; settings: time 290-312 hrs; in short: as §4
Mus musculus [17] = assay: In vivo inhibition of AKT phosphorylation in RIP-Tag2 mouse with pancreatic islet cell carcinoma 20 mg/kg, ip qd measured after 7 days by immunohistochemistry; type: functional, organism-based; settings: time 7.0 day
In short: (§5)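 RIP-Tag2 mice, 9–10 weeks old, given 20 mg/kg QD ip for 7 days; perfusion-fixed, 60–80 µm tumor sections immunostained for phospho-4E-BP1, phospho-Akt or phospho-S6K together with CD31; fluorescence/confocal imaging; 3–8 mice per group.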

Mus musculus [18] = assay: In vivo inhibition of 4E-BP1 phosphorylation in RIP-Tag2 mouse with pancreatic islet cell carcinoma 20 mg/kg, ip qd measured after 7 days by immunohistochemistry; type: functional, organism-based; settings: time 7.0 day; in short: as §5
Mus musculus [19] = assay: In vivo inhibition of S6K phosphorylation in RIP-Tag2 mouse with pancreatic islet cell carcinoma 20 mg/kg, ip qd measured after 7 days by immunohistochemistry analysis; type: functional, organism-based; settings: time 7.0 day; in short: as §5
[20] = system: Pancreatic islet cell carcinoma; assay: Antitumor activity against pancreatic islet cell carcinoma in RIP-Tag2 mouse assessed as reduction in VEGF production by measuring reduction in fluorescence in entire tumor at 20 mg/kg, ip qd measured after 7 days by immunohistochemical staining based confocal microscopic analysis relative to control; type: functional; design: scale not given: the % may be the effect or the level left; settings: time 7 day
In short: (§6)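 Treatment began in RIP-Tag2 mice at 9–10 weeks: 75 mg/kg gavage BID for 1, 4 or 7 days, or 20 mg/kg ip QD for 7 days; vehicle Labrifil or water. Tissue fixed by vascular perfusion and 60–80 µm sections stained for VEGF with CD31. VEGF fluorescence intensity measured over whole tumor, tumor cells, or tumor vessels. 3–8 mice/group; ANOVA, Fisher PLSD.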

[21] = system: Pancreatic islet cell carcinoma; assay: Antitumor activity against pancreatic islet cell carcinoma in RIP-Tag2 mouse assessed as reduction in VEGF production by measuring reduction in tumor cell associated fluorescence intensity at 20 mg/kg, ip qd measured after 7 days by immunohistochemical staining based confocal microscopic analysis relative to control; type: functional; design: scale not given: the % may be the effect or the level left; settings: time 7 day; in short: as §6
[22] = system: Pancreatic islet cell carcinoma; assay: Antitumor activity against pancreatic islet cell carcinoma in RIP-Tag2 mouse assessed as reduction in VEGF production by measuring reduction in tumor vessels associated fluorescence intensity at 20 mg/kg, ip qd measured after 7 days by immunohistochemical staining based confocal microscopic analysis relative to control; type: functional; design: scale not given: the % may be the effect or the level left; settings: time 7 day; in short: as §6
[23] = system: Pancreatic islet cell carcinoma; assay: Antitumor activity against pancreatic islet cell carcinoma in RIP-Tag2 mouse assessed as reduction in VEGF-A expression at 20 mg/kg, ip qd measured after 7 days by immunoprecipitation based densitometric analysis; type: functional, organism-based; settings: time 7.0 day
In short: (§7)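 VEGF in tumor lysates from treated RIP-Tag2 mice (9–10 weeks old at start; 75 mg/kg gavage BID or 20 mg/kg ip QD) measured with mouse angiogenesis antibody arrays, read as pixel density. 3–8 mice/group, SEM; ANOVA with Fisher PLSD.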

[24] = system: Pancreatic islet cell carcinoma; assay: Antitumor activity against pancreatic islet cell carcinoma in RIP-Tag2 mouse assessed as reduction in VEGF-B expression at 20 mg/kg, ip qd measured after 7 days by immunoprecipitation based densitometric analysis; type: functional, organism-based; settings: time 7.0 day; in short: as §7
[25] = system: Pancreatic islet cell carcinoma; assay: Antivascular activity against pancreatic islet cell carcinoma in RIP-Tag2 mouse assessed as reduction in CD31-positive tumor blood vessels at 20 mg/kg, ip qd measured after 7 days by immunohistochemical staining based fluorescence microscopic analysis; type: functional, organism-based; settings: time 7.0 day; in short: as §1
[26] = system: Pancreatic islet cell carcinoma; assay: Antivascular activity against pancreatic islet cell carcinoma in RIP-Tag2 mouse assessed as appearance of empty basement membrane sleeves at 20 mg/kg, ip qd measured after 7 days by immunohistochemical staining based confocal microscopic analysis; type: functional, organism-based; settings: time 7.0 day; in short: as §1
[27] = system: Pancreatic islet cell carcinoma; assay: Antivascular activity against pancreatic islet cell carcinoma in RIP-Tag2 mouse assessed as reduction in vascular sprouts at 20 mg/kg, ip qd measured after 7 days by immunohistochemical staining based fluorescence microscopic analysis relative to control; type: functional; design: scale not given: the % may be the effect or the level left; settings: time 7 day; in short: as §1
[28] = system: Pancreatic islet cell carcinoma; assay: Antivascular activity in pancreatic islet cell carcinoma in RIP-Tag2 mouse assessed as suppression of tumor regrowth by measuring reduction in vessel density at 20 mg/kg, ip qd pretreated with OSI-930 for 7 days at 200 mg/kg, po followed by compound administration and measured after 4 days (reference value: 18%); type: functional; design: scale not given: the % may be the effect or the level left; settings: time 4 day; in short: as §2
[29] = system: Pancreatic islet cell carcinoma; assay: Antivascular activity in pancreatic islet cell carcinoma in RIP-Tag2 mouse assessed as reduction in intratumoral hemorrhage by measuring reduction in TER-119 immunoreactivity at 20 mg/kg, ip qd pretreated with OSI-930 for 7 days at 200 mg/kg, po followed by compound administration and measured after 4 days by confocal microscopic analysis relative to control; type: functional; design: scale not given: the % may be the effect or the level left; settings: time 4 day; in short: as §2
[30] = system: Pancreatic islet cell carcinoma; assay: Antitumor activity in pancreatic islet cell carcinoma in RIP-Tag2 mouse assessed as induction of apoptosis by measuring increase in activated caspase-3 level at 20 mg/kg, ip qd […] for 4 days in presence of OSI-930 by immunohistochemistry analysis; type: functional, organism-based; settings: time 4.0 day; in short: as §3

Structure (SMILES): O=C(Nc1ccc(OC(F)(F)F)cc1)c1sccc1NCc1ccnc2ccccc12 [OSI-930]
- Activity [1]: 61%
- Activity [2]: Active
- Activity [3]: 61%
- Activity [4]: 72%
- Activity [5]: 28%
- Activity [6]: Active
- Activity [7]: 700%
- Activity [8]: inactive
- IC50 [9]: 9 nM

Structure (SMILES): CO[C@H]1C[C@@H]2CC[C@@H](C)[C@@](O)(O2)C(=O)C(=O)N2CCCC[C@H]2C(=O)O[C@H]([C@H](C)C[C@@H]2CC[C@@H](O)[C@H](OC)C2)CC(=O)[C@H](C)/C=C(\C)[C@@H](O)[C@@H](OC)C(=O)[C@H](C)C[C@H](C)/C=C/C=C/C=C/1C [SIROLIMUS]
- inhibition [10]: inactive
- inhibition [11]: inactive
- inhibition [12]: inactive
- inhibition (OVCAR-3 [13]): Active
- inhibition (OVCAR-3 [14]): Active
- inhibition (Mus musculus [15]): Active
- inhibition (Mus musculus [16]): Active
- inhibition (Mus musculus [17]): inactive
- inhibition (Mus musculus [18]): inactive
- inhibition (Mus musculus [19]): Active
- Activity [20]: 21%
- Activity [21]: 34%
- Activity [22]: 20%
- Activity [23]: inactive
- Activity [24]: inactive
- Activity [25]: inactive
- Activity [26]: inactive
- Activity [27]: 21%
- Activity [28]: 15%
- Activity [29]: 48%
- Activity [30]: inactive
